This is a sample that favours compounds with a hit; in the whole collection about 3.5% have one here.
MrgX1 allo act: human MrgX1 positive allosteric modulation, primary screen; MrgX1-HEK293, Fluo-4 calcium flux, FDSS; stronger effect = higher value; 310,000 tested, 0.63% active; B-score at 10 µM; AID 588675; Q96LB2;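 active = plate-corrected calcium response at least 3 library SD above typical, normal starting fluorescence, not activating the receptor alone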;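 also: compound read alongside a low EC10 to EC30 dose of BAM8-22 agonist; peak minus trough fluorescence over baseline measured at the second addition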
Target sequence (Q96LB2 whole entry, looked up): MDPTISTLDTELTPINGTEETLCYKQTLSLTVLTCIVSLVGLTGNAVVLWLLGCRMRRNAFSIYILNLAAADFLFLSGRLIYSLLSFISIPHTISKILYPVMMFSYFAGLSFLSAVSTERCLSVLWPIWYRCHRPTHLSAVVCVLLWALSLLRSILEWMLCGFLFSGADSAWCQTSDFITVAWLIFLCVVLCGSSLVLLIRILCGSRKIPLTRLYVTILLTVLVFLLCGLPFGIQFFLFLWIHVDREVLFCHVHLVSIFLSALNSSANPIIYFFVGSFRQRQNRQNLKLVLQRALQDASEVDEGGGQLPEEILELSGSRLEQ
MrgX1 ag: agonists of human MrgX1 receptor | 310,000 tested, 0.44% active | Q96LB2 | MrgX1-HEK293 cells, Fluo-4 calcium fluorescence, agonist mode; stronger effect = higher value | B-score at 10 µM;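 active = calcium response B-score plate-corrected fluorescence ratio at least 3 library SD, with starting fluorescence B-score inside 5 SD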
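Test system: HEK293 cells stably expressing human MrgX1 receptor; Input: fifteen thousand cells per well; Dosing: compound delivered in addition one of three; Schedule: overnight seeding, then 1 h dark dye loading; Technique: Fluo-4 NW calcium fluorescence; Measure: B-scored fluorescence response ratio; Controls: positive and negative controls per plate.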
RGS4 inh: inhibitors of human RGS4. HEK293 M3R/RGS4 inducible, Fluo-4 calcium flux; stronger effect = higher value; triggered by carbachol at its EC20. B-score at 10 µM. 310,000 tested, 0.45% active;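 active = B-score, a plate-corrected calcium signal, over three deviations above library mean, with baseline fluorescence within five deviations of library mean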;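 also: RGS4 expression induced by doxycycline in cells with stable M3 receptor; B-score is computed from the integrated fluorescence ratio over baseline after carbachol; higher B-score means a larger calcium signal and so more RGS4 inhibition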
Target sequence (P49798 whole entry, looked up): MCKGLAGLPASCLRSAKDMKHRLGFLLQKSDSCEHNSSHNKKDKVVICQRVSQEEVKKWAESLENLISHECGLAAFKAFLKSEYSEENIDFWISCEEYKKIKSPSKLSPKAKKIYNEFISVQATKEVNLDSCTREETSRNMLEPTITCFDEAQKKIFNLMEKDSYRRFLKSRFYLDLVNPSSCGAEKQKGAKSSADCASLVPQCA
MrgX1 antag: antagonists of human MrgX1 receptor | Q96LB2 | MRGX1-HEK293 calcium flux, Fluo-4, BAM8-22 antagonism; stronger effect = lower value | B-score at 10 µM | 310,000 tested, 1.3% active;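 active = calcium-response B-score plate-corrected more than 3 library SD below zero, starting fluorescence within 5 deviations, no agonist response on first addition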;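 also: peak minus trough fluorescence over baseline after final BAM8-22 challenge near maximal dose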
RGS4 act: potentiators or activators of RGS4; HEK293 M3R/inducible RGS4, carbachol calcium flux Fluo4; stronger effect = lower value; 310,000 tested, 0.92% active; B-score at 10 µM;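 active = B-score of the integrated calcium signal more than 4 SD below the library mean, with starting fluorescence not abnormally high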;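 also: negative B-score means reduced calcium response which marks RGS4 activation or potentiation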
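Material: M3R-expressing HEK293 line, RGS4 induced by doxycycline | Schedule: Overnight RGS4 induction, 30 min dye load 37 °C, 20 min compound RT | Measured by: Fluo4 fluorescence kinetic imaging of calcium | Read-out: Integrated calcium ratio converted to B score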
MrgX1 allo conf: reconfirmed allosteric activator of human MrgX1 receptor. shares compounds with MrgX1 allo act. AID 602413. 1,200 tested, 13% active. activation (ratio percentage), % at 10 µM. MrgX1-HEK293, Fluo-4 calcium fluorescence, FDSS;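 active = ratio at least 3 SD above the weak peptide control, stable starting fluorescence, no direct agonism earlier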;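 also: compound followed by low BAM8-22 agonist challenge near EC20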
HEK293 Ca flux: activity in parental HEK293 cells lacking MrgX1; shares compounds with MrgX1 antag; Fluo-4 calcium fluorescence, FDSS; fluorescence ratio F(max-min)/F0 at 10 µM; 4,000 tested, 2% active; AID 624111;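 active = duplicate-averaged calcium fluorescence ratio at least three times the standard deviation of buffer wells, a nonspecific response in parental cells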
HEK293 Ca counter: MrgX1 allosteric activator counter-screen hit in parental HEK293 cells. shares compounds with MrgX1 antag. parental HEK293 calcium flux, Fluo-4 fluorescence ratio; stronger effect = higher value. fluorescence ratio F(max-min)/F0 at 10 µM. 4,000 tested, 0.4% active. AID 624114;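 active = calcium fluorescence ratio, averaged over duplicates, at least 3 SD of the buffer-well ratio, meaning a nonspecific response in receptor-free cells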;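 also: untransfected parental HEK293 lacking MrgX1 used as counterscreen for MrgX1 allosteric activators; fluorescence change taken during the second addition on a kinetic imager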
HEK293 Ca cntr2: MrgX1 activator counter-screen hit in parental HEK293 cells; fluorescence ratio F(max-min)/F0 at 10 µM; shares compounds with MrgX1 antag; 4,000 tested, 8.7% active; Fluo-4 calcium fluorescence (FDSS); stronger effect = higher value; AID 624115;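 active = calcium fluorescence ratio at least three times the spread of buffer wells, meaning a non-specific response in parental cells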
Numbers without * were called inactive; i = inactive; . = not tested or not shown.

SMILES	MrgX1 allo act	MrgX1 ag	RGS4 inh	MrgX1 antag	RGS4 act	MrgX1 allo conf	HEK293 Ca flux	HEK293 Ca counter	HEK293 Ca cntr2
Cc1sc(NC(=O)CSC2=NCCS2)nc1-c1ccccc1	i	i	i	i	i	.	.	.	.
Cn1c(=O)c2c(ncn2CCC(=O)N/N=C/c2ccccc2)n(C)c1=O	i	i	i	i	i	.	.	.	.
Cc1cccc2cc3ccccc3nc12	9.15*	i	i	i	i	i	i	i	i
CNC(=O)[C@H]1O[C@@H](n2cnc3c(NCc4cccc(I)c4)ncnc32)[C@H](O)[C@@H]1O	10.5*	i	.	i	.	i	i	i	i
COC(=O)N/N=C/c1cc(Br)ccc1O	i	i	i	i	i	.	.	.	.
CCOC(=O)C(=O)N(Nc1ccc(C)cc1)c1ccc(C)cc1	i	i	i	i	i	.	.	.	.
Cc1cccc(S(=O)(=O)Nc2cccc3c2C(=O)c2ccccc2-3)c1	15*	i	i	i	i	i	i	i	47*
O=C(NC1CCCCC1)c1ccccc1C(F)(F)F	8.63*	i	i	i	i	i	i	i	i
CCCCOc1ccc(-c2c(C#N)c(N)[nH]c(=S)c2C#N)cc1	i	i	i	i	i	.	.	.	.
COC(=O)c1c(C)[nH]c(C(=O)OCC(=O)N(CC(C)C)c2c(N)n(Cc3ccccc3)c(=O)[nH]c2=O)c1C	i	i	i	i	i	.	.	.	.
Cc1sc(NC(=O)c2cccnc2)nc1-c1ccccc1	11*	i	i	i	i	i	i	i	i
COc1ccccc1NS(=O)(=O)c1cccc(NC(=O)c2[nH]c(C)c(C(C)=O)c2C)c1	7.45*	i	i	i	i	i	i	i	i
CC(C)CC(NC(=O)C1CCCCC1)C(=O)NC(C)c1ccccc1 (stereo not drawn)	i	i	i	i	i	.	.	.	.
Cc1cccc(NC(=O)c2ccc3c(Cl)c4c(nc3c2)CCCC4)n1	20.1*	i	i	i	i	i	i	i	i
CC(Cc1ccccc1)Nc1ncnc2c1ncn2C1OC(CO)C(O)C1O (stereo not drawn)	7.58*	i	i	i	i	i	i	i	i
Fc1ccc(-c2cc(C(F)(F)F)nc(-n3cccn3)n2)cc1	8.23*	i	i	i	i	31.8%*	i	i	i
CCC(SC1=Nc2ccccc2C2=NC(CC(C)C)C(=O)N12)C(=O)Nc1ccc2c(c1)OCO2 (stereo not drawn)	i	i	i	i	i	.	.	.	.
Cc1sc2ncn(CCn3cnc4sc(C)c(C)c4c3=O)c(=O)c2c1C	13*	i	i	i	i	i	i	i	i
CC(Oc1ccc(Cl)cc1Cl)C(=O)NNC(=O)c1ccncc1 (stereo not drawn)	i	i	i	i	i	.	.	.	.
O=C(Nc1nc2ccc(F)cc2s1)c1cccs1	9.29*	i	i	i	i	i	i	i	i
O=C(c1cccn2c(=O)c3ccccc3nc12)N1CCN(Cc2ccc3c(c2)OCO3)CC1	i	i	i	i	i	.	.	.	.
O=S1CC/C(=N\O)c2ccccc21 (stereo not drawn)	i	i	i	i	i	.	.	.	.
Cc1nc(-c2cccc(NC(=O)C3CCCCC3)c2)cs1	16.6*	i	i	i	i	i	i	i	i
COc1cccc(NC(=O)c2ccc[n+](C)c2)c1	i	i	i	i	i	.	.	.	.
COc1c2ccoc2nc2c(OC)cccc12	i	i	i	i	i	.	.	.	.
SMILES	MrgX1 allo act	MrgX1 ag	RGS4 inh	MrgX1 antag	RGS4 act	MrgX1 allo conf	HEK293 Ca flux	HEK293 Ca counter	HEK293 Ca cntr2
Cc1nc(N2CCCCC2C)c2c(C)c(C(=O)Nc3cccc(C(F)(F)F)c3)sc2n1 (stereo not drawn)	i	i	i	i	i	.	.	.	.
COc1ccccc1COc1ccc2c(C)c(CC(=O)O)c(=O)oc2c1C	13.2*	i	i	i	i	i	i	i	i
COc1cc(OC)cc(C2=NC3(CCC(C)CC3)NC2=S)c1 (stereo not drawn)	6.62*	i	i	i	i	i	i	i	i
COC(=O)c1ccc(N2C(=O)CC(Sc3n[nH]c(C)n3)C2=O)cc1 (stereo not drawn)	7.79*	i	i	i	i	i	i	i	i
COC(=O)c1cc(C#N)c(SCc2ccccc2)nc1C	6.94*	i	i	i	i	i	i	i	i
O=c1ccc2ccc(Oc3ccc([N+](=O)[O-])cc3Cl)cc2o1	i	i	i	i	i	.	.	.	.
COc1cccc(NS(=O)(=O)c2cn(C)c(=O)n(C)c2=O)c1	i	i	i	i	i	.	.	.	.
CCc1nc2ccccc2c(C(=O)NCc2ccccc2)c1C	6.98*	i	i	i	i	i	i	i	i
CCc1cccc(OCC(=O)Nc2ccccc2N2CCCC2)c1	18.7*	i	i	i	i	i	i	i	i
C/C(=N\Nc1ccc(C(F)(F)F)cn1)c1ccc(S(=O)(=O)NCc2ccco2)cc1	i	i	i	i	i	.	.	.	.
CNC(=O)OC(C)CNS(=O)(=O)c1ccc(C)cc1 (stereo not drawn)	i	i	i	i	i	.	.	.	.
CCN(c1ccccc1)S(=O)(=O)c1ccc(N)c(OC)c1	6.63*	i	i	i	i	i	i	i	i
CC(=O)Nc1ccc(C(=S)NCC2(N(C)C)CCCCC2)cc1	i	i	i	i	i	.	.	.	.
Cc1ccc(C2=NC3(CCCC3)NC2=S)cc1	i	i	i	i	i	.	.	.	.
CCCCCCn1c(N2CCCC2)nc2c1c(=O)[nH]c(=O)n2C	11.9*	i	i	i	i	9.9%*	i	i	i
COc1ccc(Oc2nc(C)nc3c2oc2ccccc23)cc1	14.1*	i	i	i	i	26.7%*	i	i	i
OCC1CCCN(c2nc(CN3CCCCC3)nc3scc(-c4ccccc4)c23)C1 (stereo not drawn)	i	i	i	i	i	.	.	.	.

From PubChem
